An excerpt weighted towards active compounds, which were near 1.5% of everything screened.
Runt-SMMHC FRET – Runt domain-CBFb-SMMHC interaction inhibition; Cerulean-Runt/Venus-CBFb-SMMHC FRET ratio 530/480, 1 h; 220,000 compounds, 0.74% hits; inhibition, % at 20 µM;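 active = mean inhibition across duplicate retests at 20 µM reaching about 50%, limit read from the data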;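 note: 0% = DMSO wells and 100% = wells with excess untagged CBFb-SMMHC; inhibitors lower the FRET ratio by blocking Runt binding to CBFb-SMMHC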
Target sequence (Q01196 whole entry, looked up, the tested form may be a part): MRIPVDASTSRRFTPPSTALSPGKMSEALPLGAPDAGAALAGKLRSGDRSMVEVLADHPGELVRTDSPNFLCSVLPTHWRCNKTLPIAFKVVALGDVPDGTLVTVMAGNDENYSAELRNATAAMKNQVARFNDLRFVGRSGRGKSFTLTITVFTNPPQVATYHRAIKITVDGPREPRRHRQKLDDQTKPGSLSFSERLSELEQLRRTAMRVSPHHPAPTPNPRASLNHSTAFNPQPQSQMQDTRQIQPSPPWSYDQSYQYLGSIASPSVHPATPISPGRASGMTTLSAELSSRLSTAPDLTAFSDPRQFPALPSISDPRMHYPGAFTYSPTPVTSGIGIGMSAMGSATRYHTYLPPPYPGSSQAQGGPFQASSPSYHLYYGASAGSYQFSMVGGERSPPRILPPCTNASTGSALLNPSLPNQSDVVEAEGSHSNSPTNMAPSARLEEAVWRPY
Target sequence (Q13951 whole entry, looked up, the tested form may be a part): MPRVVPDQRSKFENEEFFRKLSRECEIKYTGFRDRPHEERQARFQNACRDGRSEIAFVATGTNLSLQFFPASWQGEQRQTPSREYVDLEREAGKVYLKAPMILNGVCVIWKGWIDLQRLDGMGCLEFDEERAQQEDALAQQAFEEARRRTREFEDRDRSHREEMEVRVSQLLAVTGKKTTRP
CaV13 FRET inh – Primary screen for inhibitors of IQ motif and Ca2+-dependent inactivation inhibitor domain binding in CACNA1D, Förster resonance energy transfer in living cells, …; HEK cells, CFP/YFP FRET ICDI-IQ, plate reader, 10 min; percent FRET-ratio fall versus neutral wells; inhibition, % at 12.3 µM; 340,000 compounds, 0.098% hits; AID 743397;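 active = mean replicate inhibition of at least 30% and at least 1% of replicates passing that level; inconclusive = only one of the two criteria is met; inactive = neither criterion is met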;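 note: 0% = median of the neutral control wells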
Runt-CBFb FRET – inhibitors of human RUNX1 Runt domain binding to CBFb; inhibition, % at 20 µM; Cerulean-Runt/Venus-CBFb FRET ratio 530/480, 1 h; 220,000 compounds, 0.46% hits;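 active = inhibition over about 50% at 20 µM in the single-dose screen, limit read from the data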;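 note: 0% = DMSO wells and 100% = excess unlabeled CBFb competitor control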
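Buffer or medium: Tris pH 7.5 buffer with BSA. Assay system: Cerulean-labeled Runt domain protein. Amount: each fluorescent fusion protein 100 nM. Read-out basis: loss of energy transfer signal. Incubation: 1 h compound exposure, room temperature. Probe or stimulus: Venus-CBFb binding partner, 100 nM. Detection: FRET, excitation 422 nm, emission at 530 and 480 nm.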
RanGTP-Impb inh – inhibitors of RanGTP-importin-beta interaction, primary screen, biochemical, FRET, CFP-Ran, YFP-importin-beta, homogeneous. cell-free CFP-Ran/YFP-importin-beta FRET ratio. inhibition, % (concentration not given with the values). 300,000 compounds, 1.1% hits;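 active = more than half of the replicate wells show a fall in the fluorescence ratio signal beyond about 16%, limit read from the data, passing the limit was not always enough; inconclusive = exactly half of the replicate wells pass the set limit; inactive = fewer than half of replicates pass the limit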;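 note: 0% = DMSO wells and 100% = Ran loaded with GDP instead of GTP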
Hck-Nef inh – blocks Nef-activated human Hck kinase; P08631; Recombinant Hck-YEEI plus Nef, Z-Lyte FRET kinase assay; inhibition, % at 20 µM; 220,000 compounds, 0.68% hits;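 active = Hck-Nef kinase inhibition above about 50%, limit read from the data; inactive = inhibition below that limit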;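 note: 0% = DMSO with Hck plus Nef and 100% = Hck alone without Nef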
Numbers without * were called inactive.

`Cc1ccc(Oc2nc3c(C)cccn3c(=O)c2/C=C(\C#N)C(N)=O)cc1` gave Runt-SMMHC FRET 64*, CaV13 FRET inh -4, Runt-CBFb FRET 46, RanGTP-Impb inh 12 and Hck-Nef inh 10.
Screening COc1ccccc1OC(C)C(=O)Nc1ccc2c(c1)OCCO2 (stereo unspecified) returned CaV13 FRET inh -4 and RanGTP-Impb inh -3.
Screening CC(=Nc1cccc(O)c1)c1sc2ccccc2c1O returned Runt-SMMHC FRET 15, CaV13 FRET inh -9, Runt-CBFb FRET 8, RanGTP-Impb inh 29* and Hck-Nef inh 0.
C/C(=N\NC(=O)c1cccc(N/N=C(\C)c2ccco2)c1)c1ccco1 was read as Runt-SMMHC FRET -5, CaV13 FRET inh -16, Runt-CBFb FRET 1, RanGTP-Impb inh inconclusive and Hck-Nef inh 17.
`CCn1nnc(NC(=O)Cc2ccc(Cl)cc2)n1` gave Runt-SMMHC FRET 2, CaV13 FRET inh -7, Runt-CBFb FRET 2, RanGTP-Impb inh 3 and Hck-Nef inh 15.
Screening COC(=O)CCC(=O)OC1(C)C(=O)C2=CN(C(CO)CO)C(c3ccc(OC)cc3)=CC2=C(Br)C1=O (stereo unspecified) returned Runt-SMMHC FRET 22, CaV13 FRET inh -11, Runt-CBFb FRET 18, RanGTP-Impb inh 8 and Hck-Nef inh 8.
`CCCN1CCC(=O)N([C@H](CO)CC(C)C)CC1` gave CaV13 FRET inh -9 and RanGTP-Impb inh -1.
For CC(C)Sc1nsc2nc(=O)c(/C=C3\C=Nc4ccccc43)c(N)n12 the results were Runt-SMMHC FRET 59*, CaV13 FRET inh -1, Runt-CBFb FRET 18, RanGTP-Impb inh 33* and Hck-Nef inh -25.
`CCCc1cc(NCC2CCCO2)n2c(nc3ccccc32)c1C#N` (stereo unspecified) gave Runt-SMMHC FRET 55*, CaV13 FRET inh -7, Runt-CBFb FRET 20, RanGTP-Impb inh 52* and Hck-Nef inh 121*.
For CC1=CC(c2ccccc2)n2nc(NS(=O)(=O)c3ccc(C)cc3)nc2N1 (stereo unspecified) the results were Runt-SMMHC FRET 85*, Runt-CBFb FRET 35 and Hck-Nef inh 15.
Screening Cc1ccc[n+](CC(=O)Nc2ccc([N+](=O)[O-])cc2Cl)c1 returned Runt-SMMHC FRET 9, CaV13 FRET inh -9, Runt-CBFb FRET 0, RanGTP-Impb inh 176* and Hck-Nef inh 1.
Screening O=C(/C=C/c1ccco1)NC(=S)Nc1ccc(N2CCCC2)cc1 returned Runt-SMMHC FRET -2, CaV13 FRET inh -6, Runt-CBFb FRET 17, RanGTP-Impb inh 4 and Hck-Nef inh 0.
Screening O=C(c1ccccc1)c1ccc(Oc2ccc(C(=O)O)c(C(=O)O)c2)cc1 returned CaV13 FRET inh -2 and RanGTP-Impb inh 1.
Cc1nonc1C(=O)N/N=C/c1cccc(O)c1 was read as Runt-SMMHC FRET 1, CaV13 FRET inh -3, Runt-CBFb FRET 1, RanGTP-Impb inh 1 and Hck-Nef inh -1.
Cc1ccccc1Oc1nc2c(C)cccn2c(=O)c1/C=C(\C#N)C(=O)NC1CCS(=O)(=O)C1 (stereo unspecified) was read as Runt-SMMHC FRET 76*, CaV13 FRET inh -1, Runt-CBFb FRET 113*, RanGTP-Impb inh 13 and Hck-Nef inh 9.
For Cc1ccc(S(=O)(=O)c2cc3ccc(O)cc3oc2=O)cc1C the results were CaV13 FRET inh 6 and RanGTP-Impb inh 132*.
Screening CCN(C(=O)CN1CCc2ccccc21)c1c(N)n(Cc2ccccc2)c(=O)[nH]c1=O returned Runt-SMMHC FRET 57*, CaV13 FRET inh -20, Runt-CBFb FRET 9, RanGTP-Impb inh 6 and Hck-Nef inh 17.
CN1CCN(c2nc(-c3ccccc3)c3cc(Cl)ccc3n2)CC1 was read as Runt-SMMHC FRET 57*, CaV13 FRET inh -3, Runt-CBFb FRET 25, RanGTP-Impb inh inconclusive and Hck-Nef inh 3.
`CCc1cc2c3c(c(=O)oc2cc1O)CCCC3` gave Runt-SMMHC FRET 144*, Runt-CBFb FRET 96*, RanGTP-Impb inh inconclusive and Hck-Nef inh 91*.
O=C(CCc1ccc(O)cc1)c1c(O)cc(O)cc1O was read as Runt-SMMHC FRET 1, CaV13 FRET inh -3, Runt-CBFb FRET 1, RanGTP-Impb inh 6 and Hck-Nef inh 63*.
CCCCn1c(SCC(=O)NCc2ccc(OC)c(C(=O)O)c2)nc2cc(S(N)(=O)=O)ccc21 was read as CaV13 FRET inh -3 and RanGTP-Impb inh -3.
Screening Cc1ccc(CN2CCc3c(OCc4ccc(F)cc4)cccc3C2=O)cc1 returned Runt-SMMHC FRET -6, CaV13 FRET inh -5, Runt-CBFb FRET -2, RanGTP-Impb inh -1 and Hck-Nef inh 1.
CCCCn1c(NC(C)=O)c(C#N)c2nc3ccccc3nc21 was read as Runt-SMMHC FRET 79*, CaV13 FRET inh -3, Runt-CBFb FRET 33, RanGTP-Impb inh 30* and Hck-Nef inh 49.
`C=CCn1c(=N)c(S(=O)(=O)c2ccc(C)c(C)c2)cc2c(=O)n3ccccc3nc21` gave CaV13 FRET inh 19 and RanGTP-Impb inh 160*.
COc1ccc(-c2nnc(C(C)Nc3cccc(C(=O)NC4CC4)c3)o2)cc1 (stereo unspecified) was read as CaV13 FRET inh -5.
`COC1CCCN(Cc2c(C(=O)N3CCN(C4CCCCC4)CC3)nc3ccccn23)C1` (stereo unspecified) gave CaV13 FRET inh -6 and RanGTP-Impb inh 104*.
Screening Cc1ccc(S(=O)(=O)Nc2nc3ccccc3nc2Nc2cccc(S(=O)(=O)N3CCCC3)c2)cc1 returned Runt-SMMHC FRET 90*, CaV13 FRET inh -2, Runt-CBFb FRET 36, RanGTP-Impb inh 30* and Hck-Nef inh -3.
Screening O=C(CN1CCc2ccccc2C1)c1cccs1 returned Runt-SMMHC FRET 0, CaV13 FRET inh 0, Runt-CBFb FRET 1, RanGTP-Impb inh 25* and Hck-Nef inh 1.
For CC(C)N(Cc1ccccc1)S(=O)(=O)c1ccc(Cl)nc1 the results were CaV13 FRET inh -6 and RanGTP-Impb inh -7.
Cc1ccc(C(=O)C2=C(O)C(=O)N(CCN3CCOCC3)C2c2ccccn2)o1 (stereo unspecified) was read as Runt-SMMHC FRET 6, Runt-CBFb FRET 1, RanGTP-Impb inh 23* and Hck-Nef inh 0.
COCCn1c(SCC(=O)N(C(C)C)C(C)C)nnc1-c1cc2ccccc2cc1O was read as Runt-SMMHC FRET 0, CaV13 FRET inh -7, Runt-CBFb FRET 1, RanGTP-Impb inh 0 and Hck-Nef inh 1.
Screening Cc1ccc(C(C(=O)NC2CCCC2)N(Cc2ccc3c(c2)OCO3)C(=O)c2snc(C(N)=O)c2N)cc1 (stereo unspecified) returned Runt-SMMHC FRET -3, CaV13 FRET inh 2, Runt-CBFb FRET -2, RanGTP-Impb inh -3 and Hck-Nef inh 8.
`Cc1cccn2c(=O)c3cc(C(=O)NCCc4ccccc4)sc3nc12` gave CaV13 FRET inh -8 and RanGTP-Impb inh 0.

Source: PubChem BioAssay (several laboratories)
